Columns and labels:
Format in all cases: functional
Coptotermes formosanus [1] = test: Termiticidal activity against Coptotermes formosanus placed on 0.1 % wt/wt compound treated filter paper assessed as termite mortality measured 21 days post compound exposure
How it was run: (§1)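 Treated filter paper disks moistened with 100 µL water; 20 C. formosanus workers (third instar or greater) plus 1 soldier per dish from field colonies kept on spruce, ca. 100% RH, 26.6 °C. Daily mortality scored for 3 weeks; cumulative percent mortality from four replicates, each a different colony; water-only controls; ANOVA, protected Fisher LSD (P < 0.05) after arcsine square-root transform.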

Coptotermes formosanus [2] = test: Termiticidal activity against Coptotermes formosanus placed on 0.5 % wt/wt compound treated filter paper assessed as termite mortality measured 6 days post compound exposure; how it was run: as §1
Coptotermes formosanus [3] = test: Antifeedant activity against Coptotermes formosanus placed on 0.01 % wt/wt compound treated filter paper assessed as filter paper consumption measured 21 days post compound exposure (reference value: 44.6 +/- 0.0 mg)
Coptotermes formosanus [4] = test: Termiticidal activity against Coptotermes formosanus placed on 0.001 % wt/wt compound treated filter paper assessed as termite mortality measured 9 days post compound exposure; how it was run: as §1
Coptotermes formosanus [5] = test: Termiticidal activity against Coptotermes formosanus placed on 0.01 % wt/wt compound treated filter paper assessed as termite mortality measured 21 days post compound exposure; how it was run: as §1
Coptotermes formosanus [6] = test: Termiticidal activity against Coptotermes formosanus placed on 1 % wt/wt compound treated filter paper assessed as termite mortality measured 3 days post compound exposure
Coptotermes formosanus [7] = test: Termiticidal activity against Coptotermes formosanus placed on 0.05 % wt/wt compound treated filter paper assessed as termite mortality measured 13 days post compound exposure; how it was run: as §1
Coptotermes formosanus [8] = test: Termiticidal activity against Coptotermes formosanus placed on 0.1 % wt/wt compound treated filter paper assessed as termite mortality measured 9 days post compound exposure; how it was run: as §1
Coptotermes formosanus [9] = test: Termiticidal activity against Coptotermes formosanus placed on 0.5 % wt/wt compound treated filter paper assessed as termite mortality measured 21 days post compound exposure; how it was run: as §1
Coptotermes formosanus [10] = test: Termiticidal activity against Coptotermes formosanus placed on 0.1 % wt/wt compound treated filter paper assessed as termite mortality measured 11 days post compound exposure; how it was run: as §1
Coptotermes formosanus [11] = test: Termiticidal activity against Coptotermes formosanus placed on 0.5 % wt/wt compound treated filter paper assessed as termite mortality measured 9 days post compound exposure; how it was run: as §1
Coptotermes formosanus [12] = test: Termiticidal activity against Coptotermes formosanus placed on 0.01 % wt/wt compound treated filter paper assessed as termite mortality measured 6 days post compound exposure; how it was run: as §1
Coptotermes formosanus [13] = test: Termiticidal activity against Coptotermes formosanus placed on 1 % wt/wt compound treated filter paper assessed as termite mortality measured 21 days post compound exposure
Coptotermes formosanus [14] = test: Antifeedant activity against Coptotermes formosanus placed on 0.001 % wt/wt compound treated filter paper assessed as filter paper consumption measured 21 days post compound exposure (reference value: 44.6 +/- 0.0 mg)
Coptotermes formosanus [15] = test: Termiticidal activity against Coptotermes formosanus placed on 0.5 % wt/wt compound treated filter paper assessed as termite mortality measured 17 days post compound exposure; how it was run: as §1
Coptotermes formosanus [16] = test: Termiticidal activity against Coptotermes formosanus placed on 0.5 % wt/wt compound treated filter paper assessed as termite mortality measured 13 days post compound exposure; how it was run: as §1
Coptotermes formosanus [17] = test: Termiticidal activity against Coptotermes formosanus placed on 0.01 % wt/wt compound treated filter paper assessed as termite mortality measured 17 days post compound exposure; how it was run: as §1
Coptotermes formosanus [18] = test: Termiticidal activity against Coptotermes formosanus placed on 0.001 % wt/wt compound treated filter paper assessed as termite mortality measured 11 days post compound exposure; how it was run: as §1
Coptotermes formosanus [19] = test: Termiticidal activity against Coptotermes formosanus placed on 0.1 % wt/wt compound treated filter paper assessed as termite mortality measured 13 days post compound exposure; how it was run: as §1
Coptotermes formosanus [20] = test: Termiticidal activity against Coptotermes formosanus placed on 0.01 % wt/wt compound treated filter paper assessed as termite mortality measured 9 days post compound exposure; how it was run: as §1
Coptotermes formosanus [21] = test: Termiticidal activity against Coptotermes formosanus placed on 0.001 % wt/wt compound treated filter paper assessed as termite mortality measured 13 days post compound exposure; how it was run: as §1
Coptotermes formosanus [22] = test: Termiticidal activity against Coptotermes formosanus placed on 0.05 % wt/wt compound treated filter paper assessed as termite mortality measured 17 days post compound exposure; how it was run: as §1
Coptotermes formosanus [23] = test: Termiticidal activity against Coptotermes formosanus placed on 0.01 % wt/wt compound treated filter paper assessed as termite mortality measured 11 days post compound exposure; how it was run: as §1
Coptotermes formosanus [24] = test: Termiticidal activity against Coptotermes formosanus placed on 0.05 % wt/wt compound treated filter paper assessed as termite mortality measured 9 days post compound exposure; how it was run: as §1
Coptotermes formosanus [25] = test: Termiticidal activity against Coptotermes formosanus placed on 0.001 % wt/wt compound treated filter paper assessed as termite mortality measured 17 days post compound exposure; how it was run: as §1
Coptotermes formosanus [26] = test: Termiticidal activity against Coptotermes formosanus placed on 1 % wt/wt compound treated filter paper assessed as termite mortality measured 11 days post compound exposure
Coptotermes formosanus [27] = test: Termiticidal activity against Coptotermes formosanus placed on 0.001 % wt/wt compound treated filter paper assessed as termite mortality measured 21 days post compound exposure; how it was run: as §1
Coptotermes formosanus [28] = test: Termiticidal activity against Coptotermes formosanus placed on 0.01 % wt/wt compound treated filter paper assessed as termite mortality measured 13 days post compound exposure; how it was run: as §1
Coptotermes formosanus [29] = test: Termiticidal activity against Coptotermes formosanus placed on 0.1 % wt/wt compound treated filter paper assessed as termite mortality measured 6 days post compound exposure; how it was run: as §1
Coptotermes formosanus [30] = test: Antifeedant activity against Coptotermes formosanus placed on 0.5 % wt/wt compound treated filter paper assessed as filter paper consumption measured 21 days post compound exposure (reference value: 44.6 +/- 0.0 mg)
Coptotermes formosanus [31] = test: Termiticidal activity against Coptotermes formosanus placed on 0.05 % wt/wt compound treated filter paper assessed as termite mortality measured 11 days post compound exposure; how it was run: as §1
Coptotermes formosanus [32] = test: Termiticidal activity against Coptotermes formosanus placed on 0.001 % wt/wt compound treated filter paper assessed as termite mortality measured 6 days post compound exposure; how it was run: as §1
Coptotermes formosanus [33] = test: Termiticidal activity against Coptotermes formosanus placed on 0.5 % wt/wt compound treated filter paper assessed as termite mortality measured 11 days post compound exposure; how it was run: as §1
Coptotermes formosanus [34] = test: Termiticidal activity against Coptotermes formosanus placed on 0.1 % wt/wt compound treated filter paper assessed as termite mortality measured 17 days post compound exposure; how it was run: as §1
Coptotermes formosanus [35] = test: Termiticidal activity against Coptotermes formosanus placed on 0.05 % wt/wt compound treated filter paper assessed as termite mortality measured 6 days post compound exposure; how it was run: as §1
Coptotermes formosanus [36] = test: Termiticidal activity against Coptotermes formosanus placed on 0.05 % wt/wt compound treated filter paper assessed as termite mortality measured 21 days post compound exposure; how it was run: as §1
Coptotermes formosanus [37] = test: Antifeedant activity against Coptotermes formosanus placed on 1 % wt/wt compound treated filter paper assessed as filter paper consumption measured 21 days post compound exposure (reference value: 15.9 +/- 10.4 mg)
Coptotermes formosanus [38] = test: Antifeedant activity against Coptotermes formosanus placed on 0.1 % wt/wt compound treated filter paper assessed as filter paper consumption measured 21 days post compound exposure (reference value: 44.6 +/- 0.0 mg)
Coptotermes formosanus [39] = test: Antifeedant activity against Coptotermes formosanus placed on 0.05 % wt/wt compound treated filter paper assessed as filter paper consumption measured 21 days post compound exposure (reference value: 44.6 +/- 0.0 mg)

CCCCCC1=CC(=O)C=C(OC)C1=O [Primin]
mortality (Coptotermes formosanus [1]): 50%
mortality (Coptotermes formosanus [2]): 56.7%
Activity (Coptotermes formosanus [3]): 48.4 mg
mortality (Coptotermes formosanus [4]): 0%
mortality (Coptotermes formosanus [5]): 21.7%
mortality (Coptotermes formosanus [6]): 87.5%
mortality (Coptotermes formosanus [7]): 5%
mortality (Coptotermes formosanus [8]): 21.7%
mortality (Coptotermes formosanus [9]): 100%
mortality (Coptotermes formosanus [10]): 28.3%
mortality (Coptotermes formosanus [11]): 80%
mortality (Coptotermes formosanus [12]): 0%
mortality (Coptotermes formosanus [13]): 100%
Activity (Coptotermes formosanus [14]): 48.8 mg
mortality (Coptotermes formosanus [15]): 100%
mortality (Coptotermes formosanus [16]): 96.7%
mortality (Coptotermes formosanus [17]): 10%
mortality (Coptotermes formosanus [18]): 0%
mortality (Coptotermes formosanus [19]): 36.7%
mortality (Coptotermes formosanus [20]): 0%
mortality (Coptotermes formosanus [21]): 0%
mortality (Coptotermes formosanus [22]): 8.3%
mortality (Coptotermes formosanus [23]): 0%
mortality (Coptotermes formosanus [24]): 3.3%
mortality (Coptotermes formosanus [25]): 1.7%
mortality (Coptotermes formosanus [26]): 100%
mortality (Coptotermes formosanus [27]): 8.3%
mortality (Coptotermes formosanus [28]): 5%
mortality (Coptotermes formosanus [29]): 21.7%
Activity (Coptotermes formosanus [30]): 4.9 mg
mortality (Coptotermes formosanus [31]): 3.3%
mortality (Coptotermes formosanus [32]): 0%
mortality (Coptotermes formosanus [33]): 91.7%
mortality (Coptotermes formosanus [34]): 40%
mortality (Coptotermes formosanus [35]): 3.3%
mortality (Coptotermes formosanus [36]): 25%
Activity (Coptotermes formosanus [37]): 0.1 mg
Activity (Coptotermes formosanus [38]): 26.8 mg
Activity (Coptotermes formosanus [39]): 42.2 mg
